Source: ChEMBL document CHEMBL3593166, “Hybrid chemistry. Part 4: Discovery of etravirine-VRX-480773 hybrids as potent HIV-1 non-nucleoside reverse transcriptase inhibitors” (Bioorg Med Chem, 2015)
Calls of active or inactive are those of the source. The calls are words filed in the database; no cut-off is given here.

Columns and labels:
[1] = Selectivity index, ratio of CC50 for human MT4 cells to EC50 for HIV1 3B infected in human MT4 cells; type: toxicity, cell-based; conditions: HIV1 3B infected MT4 cells, read-out: Ratio CC50/EC50
Outline: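 SI calculated as CC50 in uninfected MT-4 cells divided by EC50 against WT HIV-1 IIIB. Both come from the 4-day MTT assays at 37 °C; infection was at MOI 0.02 with cells at 1 × 10^5 cells/mL.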

[2] = system: Human immunodeficiency virus 1; test: Antiviral activity against HIV1 3B infected in human MT4 cells […] at 100 fold antiviral EC50 level added 3 to 5 hrs post infection and measured 31 hrs post infection by p24 enzyme-linked immunosorbent assay; type: functional, organism-based
Outline: (§1)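 MT-4 cells infected with WT HIV-1 at m.o.i. 0.5; after 1 h adsorption, seeded at 45,000 cells/well, 37°C. Compounds added at 0, 1, 2, 3, 4, 5, 6, 7, 8, 9, 24 or 25 h post-infection. Reference agents at fixed levels (ETV 0.19 µM); hybrids at 100-fold their MT-4/MTT EC50. Virus production measured by p24 ELISA at 31 h post-infection.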

[3] = system: Human immunodeficiency virus 1; test: Antiviral activity against HIV1 RES056 expressing reverse transcriptase K103N + Y181C mutant infected in human MT4 cells assessed as inhibition of virus-induced cytopathicity incubated for 4 days by MTT method; type: functional, organism-based; conditions: Human immunodeficiency virus 1, RES056, MT4, 96 h
Outline: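 Serial compound dilutions in MT-4 cells (1 × 10^5 cells/mL) infected at MOI 0.02 with K103N+Y181C double-mutant HIV-1. Cells added to compound right after infection and incubated 4 days at 37 °C. Viable cells counted by MTT and EC50 derived. Cytotoxicity run in parallel on uninfected cells. Values are the mean of at least three experiments.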

[4] = molecular target: Human immunodeficiency virus type 1 reverse transcriptase (Human immunodeficiency virus 1, UniProt Q72547); test: Inhibition of HIV1 recombinant wild type reverse transcriptase p66/p51 assessed as reduction in biotin deoxyuridine triphosphate (biotin-dUTP) incorporation using poly(rA)/oligo (dT)16 template and primer by spectrofluorometry
[5] = Cytotoxicity against human MT4 cells assessed as reduction in cell viability incubated for 4 days MTT method; type: cell-based
Outline: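 Uninfected MT-4 cells at 1 × 10^5 cells/mL exposed to serial compound dilutions (DMSO stocks, 50 mM or higher) in parallel with the antiviral test. Viability read by MTT after 4 days at 37 °C. CC50 is the concentration lowering viability by 50%. Values are means of at least three experiments.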

[6] = system: Human immunodeficiency virus 1; test: Antiviral activity against HIV1 3B infected in human MT4 cells assessed as inhibition of virus-induced cytopathicity incubated for 4 days by MTT method; type: functional, organism-based; conditions: Human immunodeficiency virus 1, 3B, MT4, 96 h
Outline: (§2)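 Virus stocks titrated in MT-4 cells as CCID50. MT-4 cells at 1 × 10^5 cells/mL infected at MOI 0.02 (HIV-1 IIIB or HIV-2 ROD), then plated immediately over serial compound dilutions (DMSO stocks, 50 mM or higher). After 4 days at 37 °C, viable cells counted by MTT. EC50 from means of at least three separate experiments.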

[7] = system: Human immunodeficiency virus 2; test: Antiviral activity against HIV2 ROD infected in human MT4 cells assessed as inhibition of virus-induced cytopathicity incubated for 4 days by MTT method; type: functional, organism-based; conditions: Human immunodeficiency virus 2, ISOLATE ROD, MT4, 96 h; outline: as §2
[8] = system: Human immunodeficiency virus 1; test: Antiviral activity against HIV1 3B infected in human MT4 cells […] added 3 to 5 hrs post infection and measured 31 hrs post infection by p24 enzyme-linked immunosorbent assay; type: functional, organism-based
Outline: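 MT-4 cells infected with WT HIV-1 at m.o.i. 0.5 and allowed 1 h adsorption, then seeded at 45,000 cells/well at 37 °C. Compound added at set times from 0 to 25 h post-infection. Virus production read by p24 ELISA at 31 h post-infection.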

[9] = system: Human immunodeficiency virus 1; test: Antiviral activity against HIV1 3B infected in human MT4 cells […] at 0.19 uM added 3 to 5 hrs post infection and measured 31 hrs post infection by p24 enzyme-linked immunosorbent assay; type: functional, organism-based; outline: as §1

For Cc1cc(C#N)cc(C)c1Oc1ccnc(SCC(=O)Nc2ccccc2[N+](=O)[O-])n1, the selectivity ratio [1] was over 844, the inhibition [2] was “Active” and the EC50 [3] was over 287 µM. For the same compound, the IC50 [4] was 1.17 µM, the CC50 at 96 h [5] was over 287 µM and the EC50 [6] was 0.34 µM. It also gave an EC50 [7] of over 287 µM.

With Cc1ccnc2c1NC(=O)c1cccnc1N2C1CC1 the inhibition [8] was “Active”.

Cc1cc(C#N)cc(C)c1Oc1ccnc(SCC(=O)Nc2ccc(Cl)c(Cl)c2)n1 showed a selectivity ratio [1] of 17, an EC50 [3] of over 89 µM and a CC50 at 96 h [5] of 89 µM. The EC50 [6] was 5.3 µM and the EC50 [7] was over 89 µM.

For Cc1cc(C#N)cc(C)c1Oc1ccnc(SCC(=O)Nc2ccc(O)cc2)n1, the selectivity ratio [1] was 9, the EC50 [3] was over 71 µM and the CC50 at 96 h [5] was 71 µM. For the same compound, the EC50 [6] was 8.3 µM and the EC50 [7] was over 71 µM.

Cc1cc(C#N)cc(C)c1Oc1ccnc(SCC(=O)Nc2ccc(F)cc2)n1 gave a selectivity ratio [1] of over 38, an EC50 [3] of over 306 µM and a CC50 at 96 h [5] of over 306 µM. It also gave an EC50 [6] of 8 µM and an EC50 [7] of over 306 µM.

Work on Cc1ccccc1NC(=O)CSc1nccc(Oc2c(C)cc(C#N)cc2C)n1 yielded a selectivity ratio [1] of over 52, an EC50 [3] of over 309 µM and a CC50 at 96 h [5] of over 309 µM. The EC50 [6] was 5.9 µM and the EC50 [7] was over 309 µM.

In the case of Cc1cc(C#N)cc(C)c1Oc1ccnc(SCC(=O)Nc2cccc(F)c2)n1, the selectivity ratio [1] is reported as over 38, the EC50 [3] is reported as over 306 µM and the CC50 at 96 h [5] is reported as over 306 µM. It also gave an EC50 [6] of 8.1 µM and an EC50 [7] of over 306 µM.

Compound Cc1cc(C#N)cc(C)c1Oc1ccnc(SCC(=O)Nc2cccc(Cl)c2)n1 has a selectivity ratio [1] of over 37, an EC50 [3] of over 294 µM and a CC50 at 96 h [5] of over 294 µM. The EC50 [6] was 8 µM and the EC50 [7] was over 294 µM.

In the case of Cc1cc(C#N)cc(C)c1Oc1ccnc(SCC(=O)Nc2ccc(Br)cc2)n1, the selectivity ratio [1] is reported as 17, the EC50 [3] is reported as over 24 µM and the CC50 at 96 h [5] is reported as 24 µM. It also gave an EC50 [6] of 1.4 µM and an EC50 [7] of over 24 µM.

With Cc1cc(C#N)cc(C)c1Oc1ccnc(SCC(=O)Nc2ccc([N+](=O)[O-])cc2)n1 the selectivity ratio [1] was over 205, the EC50 [3] was over 287 µM and the CC50 at 96 h [5] was over 287 µM. For the same compound, the EC50 [6] was 1.4 µM and the EC50 [7] was over 287 µM.

For Cc1cc(C#N)cc(C)c1Oc1ccnc(SCC(=O)Nc2cccc([N+](=O)[O-])c2)n1, the selectivity ratio [1] was over 7, the EC50 [3] was over 287 µM and the CC50 at 96 h [5] was over 287 µM. The EC50 [6] was 41 µM and the EC50 [7] was over 287 µM.

Cc1ccc(NC(=O)CSc2nccc(Oc3c(C)cc(C#N)cc3C)n2)cc1 showed a selectivity ratio [1] of over 61, an EC50 [3] of over 309 µM and a CC50 at 96 h [5] of over 309 µM. For the same compound, the EC50 [6] was 5.1 µM and the EC50 [7] was over 309 µM.

For Cc1cc(C#N)cc(C)c1Oc1ccnc(SCC(=O)Nc2ccc(C#N)cc2)n1, the selectivity ratio [1] was over 70, the EC50 [3] was over 301 µM and the CC50 at 96 h [5] was over 301 µM. The EC50 [6] was 4.3 µM and the EC50 [7] was over 301 µM.

In the case of Cc1cc(C#N)cc(C)c1Oc1nc(Nc2ccc(C#N)cc2)nc(N)c1Br [ETRAVIRINE], the inhibition [9] is reported as “Active”, the selectivity ratio [1] is reported as over 1120 and the CC50 at 96 h [5] is reported as over 4.6 µM.

Work on Cc1cc(C#N)cc(C)c1Oc1ccnc(SCC(=O)Nc2ccccc2)n1 yielded an EC50 [3] of over 320 µM, a CC50 at 96 h [5] of over 320 µM and an EC50 [6] of over 320 µM. The EC50 [7] was over 320 µM.

For Cc1cc(C#N)cc(C)c1Oc1ccnc(SCC(=O)Nc2ccc(C#N)cc2F)n1, the selectivity ratio [1] was over 48, the EC50 [3] was over 288 µM and the CC50 at 96 h [5] was over 288 µM. It also gave an EC50 [6] of 6 µM and an EC50 [7] of over 288 µM.

Compound Cc1cc(C#N)cc(C)c1Oc1ccnc(SCC(=O)Nc2ccc(S(N)(=O)=O)cc2)n1 has a selectivity ratio [1] of over 34, an EC50 [3] of over 266 µM and a CC50 at 96 h [5] of over 266 µM. For the same compound, the EC50 [6] was 7.9 µM and the EC50 [7] was over 266 µM.

In the case of Cc1cc(C#N)cc(C)c1Oc1ccnc(SCC(=O)Nc2ccccc2Cl)n1, the selectivity ratio [1] is reported as over 1220, the inhibition [2] is reported as “Active” and the EC50 [3] is reported as at least 10.9 µM. For the same compound, the IC50 [4] was 0.473 µM, the CC50 at 96 h [5] was over 294 µM and the EC50 [6] was 0.24 µM. The EC50 [7] was over 294 µM.

For Cc1cc(C#N)cc(C)c1Oc1ccnc(SCC(=O)Nc2ccc(Cl)cc2Cl)n1, the selectivity ratio [1] was over 227, the EC50 [3] was over 272 µM and the CC50 at 96 h [5] was over 272 µM. The EC50 [6] was 1.2 µM and the EC50 [7] was over 272 µM.

Cc1cc(C#N)cc(C)c1Oc1ccnc(SCC(=O)Nc2ccc(Cl)cc2)n1 gave a selectivity ratio [1] of over 75, an EC50 [3] of over 294 µM and a CC50 at 96 h [5] of over 294 µM. The EC50 [6] was 3.9 µM and the EC50 [7] was over 294 µM.

Compound NS(=O)(=O)c1ccc(NC(=O)CSc2nnc(Br)n2-c2ccc(C3CC3)c3ccccc23)c(Cl)c1 has a selectivity ratio [1] of 41600, an EC50 [3] of 0.00023 µM and a CC50 at 96 h [5] of 5.82 µM. The EC50 [6] was 0.00014 µM.

In the case of Cc1cc(S(N)(=O)=O)ccc1NC(=O)CSc1nccc(Oc2c(C)cc(C#N)cc2C)n1, the selectivity ratio [1] is reported as 57, the inhibition [2] is reported as “Active” and the EC50 [3] is reported as over 46 µM. For the same compound, the IC50 [4] was 2.77 µM, the CC50 at 96 h [5] was 46 µM and the EC50 [6] was 0.81 µM. It also gave an EC50 [7] of over 46 µM.

COc1ccc(NC(=O)CSc2nccc(Oc3c(C)cc(C#N)cc3C)n2)cc1 showed a selectivity ratio [1] of at least 9, an EC50 [3] of over 69 µM and a CC50 at 96 h [5] of at least 69 µM. For the same compound, the EC50 [6] was 7.3 µM and the EC50 [7] was over 69 µM.

For CC(C)Nc1cccnc1N1CCN(C(=O)c2cc3cc(NS(C)(=O)=O)ccc3[nH]2)CC1 [DELAVIRDINE], the selectivity ratio [1] was over 67, the EC50 [3] was over 44 µM and the CC50 at 96 h [5] was over 44 µM.

Cc1cc(C#N)cc(C)c1Oc1ccnc(SCC(=O)Nc2cc(Cl)cc(Cl)c2)n1 showed a selectivity ratio [1] of over 3.7, an EC50 [3] of over 41 µM and a CC50 at 96 h [5] of at least 41 µM. For the same compound, the EC50 [6] was 10.8 µM and the EC50 [7] was over 41 µM.
